This note sets out measurements from ChEMBL document CHEMBL4513216, “Probing the Open Global Health Chemical Diversity Library for Multistage-Active Starting Points for Next-Generation Antimalarials” (ACS Infect Dis, 2020).

SMILES strings stand for the structures.

The nature of this data set: Toxicity liver stage against HepG2, at 10uM. The data set is classed as cell-based. Also on record: test concentration 10 uM, cell line HepG2-A16-CD81EGFP. The conditions noted are these: human, HepG2-A16-CD81EGFP cells; read-out: INHIBITION
An outline of the steps: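 Uninfected HepG2-A16-CD81EGFP cells, 3 × 10^3 per well, 1536-well, plated on prespotted compound at 10 μM final, parasite-free screening media added to match infected plates; puromycin 10 μM positive, DMSO 0.5% negative; run in parallel with 48 h PbLuc assay at 37 °C, 5% CO2; viability by CellTiter-Glo luminescence, normalized to controls.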
For the molecule `COc1ccc2c(ccn2CC(=O)Nc2n[nH]c(C(C)C)n2)c1`, the cytotoxicity at 10 µM was -6.72%.
For the molecule `CCCN1CCN(C(=O)C(C)n2cc(Br)cn2)CC1` (stereo not given), the cytotoxicity at 10 µM is -18.8%.
Consider `COc1ccc(C2CC(=O)Oc3cc(C)[nH]c(=O)c32)cc1` (stereo not given), for which the cytotoxicity at 10 µM is -3.16%.
`O=C(CCc1nc2cc(Br)cnc2[nH]1)NCCCn1ccnc1`: the cytotoxicity at 10 µM is 0.905%.
For `Nc1cc2c(nn1)CCN(C(=O)c1ccc(-c3ccco3)[nH]c1=O)C2`, the cytotoxicity at 10 µM is -3.73%.
For `CCOc1ncccc1C(=O)N1CCCCC1c1nccs1` (stereo not given), the cytotoxicity at 10 µM is -8.7%.
For `CNC(=O)[C@H]1C[C@H]2OCC[C@H]2N(Cc2ccc(F)cc2)C1`, the cytotoxicity at 10 µM came out at 3.42%.
With `Cn1cccc1C(=O)NCc1cn2c(n1)CN(CC1CCOCC1)CC2`, the cytotoxicity at 10 µM was determined as 8.33%.
`Fc1ccccc1CN1C[C@@H]2CN(Cc3cccnc3)CCO[C@@H]2C1`: the cytotoxicity at 10 µM is 9.2%.
For the molecule `COc1ccc2c(c1)CN(C)C(=O)CCN2CC(O)C(C)(C)C` (stereo not given), the cytotoxicity at 10 µM turned out to be 4.17%.
On to `Cc1noc([C@H]2C[C@H]3OCC[C@H]3N(Cc3ccncc3)C2)n1`, for which the cytotoxicity at 10 µM was -74.7%.
Regarding `Cc1cc(C)c2c(c1)NC(=O)C2CC(=O)O` (stereo not given), the cytotoxicity at 10 µM stood at 9.13%.
In the case of `CS(=O)(=O)Cc1ccc(OCc2ccc(F)cc2)cc1`, the cytotoxicity at 10 µM worked out at 22.9%.
Turning to `CS(=O)(=O)NC1CCN(C(=O)c2ccc3ccccc3c2)C1` (stereo not given), the cytotoxicity at 10 µM was -9.14%.
Under `O=C(O)CC(CC(=O)NCc1ccsc1)c1cccs1` (stereo not given) stands -8.43%; under `CS(=O)(=O)N1C[C@@H]2COC[C@H](C(=O)Nc3cnccn3)[C@@H]2C1`, 14.6%; under `CC(C)N1CCOCC2(CCCN(C(=O)c3cncn3C)C2)C1` (stereo not given), -1.09%.
For `O=C(C1CCC1)N1CCC(C(=O)N2CCC(c3ccc(F)cc3)C2)CC1` (stereo not given), the cytotoxicity at 10 µM was -39.8%.
Regarding `Cc1cc2nc(C3CCCCC3)c(-c3ccnc(NCCO)n3)cn2n1`, the cytotoxicity at 10 µM was -0.0295%.
For `COc1cc(N2C[C@H]3CN(CC(=O)N(C)C)C(=O)[C@H]3C2)ncn1` the value was 96.6%.
`Clc1ccccc1Cc1noc(CN2CCCC(CN3CCCC3)C2)n1` (stereo not given): the cytotoxicity at 10 µM is -3.15%.
For `Cc1ccc(NC2CCN(C(=O)CCc3c(C)noc3C)CC2)nn1`, the cytotoxicity at 10 µM is -11.4%.
Under `CNC(=O)NC(=O)CCSc1ccccc1Cl` stands -5.13%; under `COc1cc(C)ccc1OCCN1CC[C@@]2(O)CCNC[C@H]2C1`, -157%; under `O=S(=O)(NCc1cn2ccccc2n1)N1CCOCC1`, 2.69%.
With `COc1ccc(CNc2c(N3CCN(C(C)=O)CC3)c(=O)c2=O)cc1`, the cytotoxicity at 10 µM is -2.36%.
Regarding `Cc1c(C(C)N)cnn1-c1ccccn1` (stereo not given), the cytotoxicity at 10 µM was -3.86%.
As to `COCCN(Cc1noc(-c2ccc(OC)cc2)n1)C1CC1`, the cytotoxicity at 10 µM came out at 5.69%.
On to `O=c1n(CC2CCCCO2)nc(CC2CCNCC2)n1-c1ccccc1` (stereo not given), for which the cytotoxicity at 10 µM was -6.66%.
Regarding `O=C(CN1C=Nc2ccccc2S1(=O)=O)NC1CCCCC1`, the cytotoxicity at 10 µM was 4.75%.
As for `Cc1ccc(N2CCOCC3(CCCN(c4ncc(F)cn4)C3)C2)nn1` (stereo not given), the cytotoxicity at 10 µM is -123%.
As for `Cc1cc(C(=O)N2CC[C@@H]3CN(CCC(C)C)S(=O)(=O)[C@@H]3CC2)no1`, the cytotoxicity at 10 µM turned out to be 1.58%.
As for `CCCn1ncc(C(=O)N2CCN(C(=O)c3ccc[nH]3)CC2)c1C`, the cytotoxicity at 10 µM was -151%.
Under `CC(C)(C)NCC(=O)N1CCCC(n2ccnc2)C1` (stereo not given) stands 0.462%; under `CC(C)(C)N1CCN(C(=O)c2cccnc2-n2cncn2)CC1`, 4.22%.
As for `CC(C)CN1CC[C@H]2OCC[C@@H](C(=O)N3CCCO3)[C@@H]2C1`, the cytotoxicity at 10 µM came out at 3.45%.
Under `CC(C)C(=O)N1CC[C@@H]2CN(Cc3ccncc3)S(=O)(=O)[C@@H]2CC1` stands 5.38%.
Under `CN(C(=O)OC(C)(C)C)C1CCN(C(=O)c2ccc(Cl)o2)C1` (stereo not given) stands -42.5%.
For `Cc1cc(C[C@@H]2COC[C@H]2NCc2ccc(Cl)c(Cl)c2)on1`, the cytotoxicity at 10 µM was -5.44%.
For `CN(C)c1ccc(NC(=O)N2CCCC2c2ccsc2)cn1` (stereo not given) the value was -7.81%; for `CSCc1cc(F)ccc1CNC(=O)N1CCCC1`, 5.58%; for `Cc1cnn(CC2CCCN2CC(=O)Nc2cc(C)nn2C)c1` (stereo not given), -20.1%.
Regarding `COCCNC(=O)[C@@]12CCO[C@@H]1CCN(Cc1cc(C)on1)C2`, the cytotoxicity at 10 µM is -69.8%.
Consider `Cc1cc(C(F)(F)F)n2nc(C3CCN(S(=O)(=O)N(C)C)CC3)cc2n1`, for which the cytotoxicity at 10 µM is -2.88%.
`CC(CNC(=O)Nc1ccc(N(C)C)nc1)Cn1cccn1` (stereo not given): the cytotoxicity at 10 µM amounted to 6.95%.
On to `O=C1NCC2(CCCN(c3ncnc4c3CCC4)CC2)O1` (stereo not given), for which the cytotoxicity at 10 µM was -0.718%.
As for `OC1(CNc2ccc(Br)cn2)CCC1`, the cytotoxicity at 10 µM came out at 6.59%.
Consider `COc1ccc(C(C)N(C)Cc2c(C(C)(C)C)[nH]c3ncccc23)cc1` (stereo not given), for which the cytotoxicity at 10 µM was -0.0612%.
For `CNC(=O)N(C)CC1(c2ccc(Br)cc2)CC1`, the cytotoxicity at 10 µM is -9.6%.
For `CN(C)c1ccc(CNC2(c3ccc(F)cc3)CCOCC2)cc1F`, the cytotoxicity at 10 µM is 0.937%.
For `O=C(c1cc(C2CC2)[nH]n1)N1CCN(Cc2ccsc2)CC1`, the cytotoxicity at 10 µM is -9.04%.
As to `Nc1ncnc2nc(C3CCN(C(=O)Cc4ccc(F)cc4)C3)ccc12` (stereo not given), the cytotoxicity at 10 µM is 1.76%.
As for `c1ccc2c(c1)CN(c1ncnc3c1CCNC3)CCO2`, the cytotoxicity at 10 µM was 3.13%.
`COCCN(C)C[C@@H]1CN(C(=O)c2cccc(Cl)c2)C[C@@H]1CO`: the cytotoxicity at 10 µM was -16.7%.
For `O=C(CN1CCCCC1)N1CCC(c2cc(=O)n3c(n2)CCCCC3)C1` (stereo not given) the value was -32.5%; for `c1cncc(OCc2noc3c2CN(Cc2ccco2)CC3)c1`, 1.71%.
On to `NC(=O)c1nc2c(s1)CCN(C(=O)Nc1cccc(Cl)c1)CC2`, for which the cytotoxicity at 10 µM is 6.64%.
Turning to `CCN(c1ccc(C(=O)NCCN2CCOCC2)cc1)S(=O)(=O)CC`, the cytotoxicity at 10 µM amounted to 6.89%.
For the molecule `Cc1ccc(C(=O)NCC2(O)CCOCC2)cc1Br`, the cytotoxicity at 10 µM is -1.3%.
For `CC(=O)N1CC[C@@H](N2CCN(C)CC2)[C@@H]1Cc1ccccc1` the value was 9.04%; for `CN(C)CCO[C@H]1CN(C(=O)c2ccc3c(c2)OCO3)[C@@H]2COC[C@H]12`, -151%; for `Cc1ccc(N2C[C@@H]3OCCN(CC4CC4)[C@@H]3C2)nn1`, 3.59%.
`Cc1ccc(CNC(=O)NC(C)CN2CCOCC2)s1` (stereo not given): the cytotoxicity at 10 µM was -14.1%.
For the molecule `Cc1[nH]c(=O)[nH]c(=O)c1CN1CCCC(CCc2c(F)cccc2F)C1` (stereo not given), the cytotoxicity at 10 µM is -7.32%.
`c1ncn(Cc2cn3c(n2)CN(CC2CCCCC2)CC3)n1`: the cytotoxicity at 10 µM is -123%.
For the molecule `Cc1nc(-c2cccc(N3CCC(N4CCCC4)CC3)c2)cs1`, the cytotoxicity at 10 µM is -17.2%.
As to `O=C(NCC1CCOCC1)c1cc(-c2ccc3c(c2)CCO3)n[nH]1`, the cytotoxicity at 10 µM came out at 2.63%.
In the case of `CN(C)C(=O)N1CCN(C)c2ncccc2C1`, the cytotoxicity at 10 µM is -4.14%.
In the case of `Cc1nc(COCc2cnc3n2CCN(C2CCC2)C3C)cs1` (stereo not given), the cytotoxicity at 10 µM was -3.82%.
Take `O=C(Nc1cccc(CNCc2cccnc2)c1)C1CCCC1`: the cytotoxicity at 10 µM was -9.27%.
